# In ChEMBL document CHEMBL1124296, “Molecular basis for bleomycin amplification: conformational and stereoelectronic effects in unfused amplifiers” (J Med Chem, 1988):
# System: Calf thymus DNA
# Assay: Binding constant to DNA measured spectrophotometrically
# Type: nucleic-acid assay
# Conditions: Bos taurus
# Outline: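 Calf thymus DNA, stripped of residual protein and dialyzed into PIPES 00 buffer (0.01 M PIPES, 0.001 M EDTA, NaOH to pH 7.00, [Na⁺] 0.019 M). DNA-P concentration was read at 260 nm with ε 6600 M⁻¹ cm⁻¹. Equilibrium binding constants were obtained spectrophotometrically by an earlier-reported procedure.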
row,SMILES,K [M⁻¹]
1,CN(C)CCNc1nccc(-c2cccs2)n1,4400
2,CN(C)CCOc1nccc(-c2cccs2)n1,3400
3,CN(C)CCSc1nccc(-c2cccn2C)n1,10100
4,CN(C)CCSc1nccc(-c2ccccc2)n1,8600
5,CSc1cc(-c2cccs2)nc(NCCN(C)C)n1,13700
6,CN(C)CCOc1cccc(-c2ccccc2)c1,3000
7,CN(C)CCNc1nccc(-c2nccs2)n1,3900
8,CN(C)CCOc1ccccc1-c1ccccc1,3000
9,CN(C)CCSc1nccc(-c2ccco2)n1,3500
10,CN(C)CCSc1nccc(-c2cccs2)n1,18700
11,Cc1cnc(SCCN(C)C)nc1-c1cccs1,48000
12,CN(C)CCOc1ccc(-c2ccccc2)cc1,3000
13,CSc1nc(NCCN(C)C)cc(-c2cccs2)n1,6800
14,Cc1cc(-c2cccs2)nc(SCCN(C)C)n1,24800
15,Cc1ccnc(-c2cc(COCCN(C)C)ccn2)c1,3000
16,CN(C)CCSc1nccc(-c2nccs2)n1,9250
